# Activity calls are given as the source filed them. No cut-off for these calls is given here.
# Test system: Staphylococcus aureus
# Assay: Antimicrobial activity against Staphylococcus aureus assessed as inhibition of microbial growth at 45 uM after 24 hrs
# Type: functional, organism-based
# In short: (§1)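 Broth microdilution single-concentration read: overnight cultures diluted 1:1000, compound in DMF (≤2.0%) added, 37°C for 24 h, growth inhibition scored visually by lack of turbidity; triplicate. Gram-positives grown in TSB, Gram-negatives in LB.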
row,Compound,growth inhibition (GI)
1,CCCCCCCN1C(=N)N(CCCC[C@H]2CNC(=N)N2CCCCC2CCCCC2)C[C@H]1Cc1cccc2ccccc12,Active
2,CCCCCCCN1C(=N)N(CCCC[C@H]2CNC(=N)N2CCC23CC4CC(CC(C4)C2)C3)C[C@@H]1CC1CCCCC1,Active
3,N=C1NC[C@H](CCCCN2C[C@@H](Cc3cccc4ccccc34)N(CCc3ccc(-c4ccccc4)cc3)C2=N)N1CCC12CC3CC(CC(C3)C1)C2,inactive
4,N=C1NC[C@H](CCCCN2C[C@H](CC3CCCCC3)N(CCCCC3CCCCC3)C2=N)N1CCc1cccc(C(F)(F)F)c1,Active
5,N=C1NC[C@H](CCCCN2C[C@@H](Cc3cccc4ccccc34)N(CCc3ccc(-c4ccccc4)cc3)C2=N)N1CCCCC1CCCCC1,Active
6,N=C1NC[C@H](CCCCN2C[C@@H](Cc3cccc4ccccc34)N(CCCCC3CCCCC3)C2=N)N1CCc1cccc(C(F)(F)F)c1,Active
7,N=C1NC[C@H](CCCCN2C[C@@H](Cc3cccc4ccccc34)N(CCc3ccc(-c4ccccc4)cc3)C2=N)N1CCc1cccc(C(F)(F)F)c1,Active
8,N=C1NC[C@H](CCCCN2C[C@H](CC3CCCCC3)N(CCCCC3CCCCC3)C2=N)N1CCCCC1CCCCC1,Active
9,CCCCCCCN1C(=N)N(CCCC[C@H]2CNC(=N)N2CCCCC2CCCCC2)C[C@@H]1CCCC,Active
10,CCCC[C@H]1CN(CCCC[C@H]2CNC(=N)N2CCC23CC4CC(CC(C4)C2)C3)C(=N)N1CCc1ccc(-c2ccccc2)cc1,Active
11,N=C1NC[C@H](CCCCN2C[C@H](CC3CCCCC3)N(CCc3ccc(-c4ccccc4)cc3)C2=N)N1CCC12CC3CC(CC(C3)C1)C2,Active

# Test system: Acinetobacter baumannii
# Assay: Antimicrobial activity against Acinetobacter baumannii assessed as inhibition of microbial growth at 45 uM after 24 hrs
# Type: functional, organism-based
# In short: as §1
row,Compound,growth inhibition (GI)
1,CCCCCCCN1C(=N)N(CCCC[C@H]2CNC(=N)N2CCCCC2CCCCC2)C[C@H]1Cc1cccc2ccccc12,Active
2,CCCCCCCN1C(=N)N(CCCC[C@H]2CNC(=N)N2CCC23CC4CC(CC(C4)C2)C3)C[C@@H]1CC1CCCCC1,Active
3,N=C1NC[C@H](CCCCN2C[C@@H](Cc3cccc4ccccc34)N(CCc3ccc(-c4ccccc4)cc3)C2=N)N1CCC12CC3CC(CC(C3)C1)C2,inactive
4,N=C1NC[C@H](CCCCN2C[C@H](CC3CCCCC3)N(CCCCC3CCCCC3)C2=N)N1CCc1cccc(C(F)(F)F)c1,Active
5,N=C1NC[C@H](CCCCN2C[C@@H](Cc3cccc4ccccc34)N(CCc3ccc(-c4ccccc4)cc3)C2=N)N1CCCCC1CCCCC1,Active
6,N=C1NC[C@H](CCCCN2C[C@@H](Cc3cccc4ccccc34)N(CCCCC3CCCCC3)C2=N)N1CCc1cccc(C(F)(F)F)c1,Active
7,N=C1NC[C@H](CCCCN2C[C@@H](Cc3cccc4ccccc34)N(CCc3ccc(-c4ccccc4)cc3)C2=N)N1CCc1cccc(C(F)(F)F)c1,Active
8,N=C1NC[C@H](CCCCN2C[C@H](CC3CCCCC3)N(CCCCC3CCCCC3)C2=N)N1CCCCC1CCCCC1,Active
9,CCCCCCCN1C(=N)N(CCCC[C@H]2CNC(=N)N2CCCCC2CCCCC2)C[C@@H]1CCCC,Active
10,CCCC[C@H]1CN(CCCC[C@H]2CNC(=N)N2CCC23CC4CC(CC(C4)C2)C3)C(=N)N1CCc1ccc(-c2ccccc2)cc1,Active
11,N=C1NC[C@H](CCCCN2C[C@H](CC3CCCCC3)N(CCc3ccc(-c4ccccc4)cc3)C2=N)N1CCC12CC3CC(CC(C3)C1)C2,Active

# Test system: Enterobacter cloacae
# Assay: Antimicrobial activity against Enterobacter cloacae assessed as inhibition of microbial growth at 45 uM after 24 hrs
# Type: functional, organism-based
# In short: as §1
row,Compound,growth inhibition (GI)
1,CCCCCCCN1C(=N)N(CCCC[C@H]2CNC(=N)N2CCCCC2CCCCC2)C[C@H]1Cc1cccc2ccccc12,Active
2,CCCCCCCN1C(=N)N(CCCC[C@H]2CNC(=N)N2CCC23CC4CC(CC(C4)C2)C3)C[C@@H]1CC1CCCCC1,Active
3,N=C1NC[C@H](CCCCN2C[C@@H](Cc3cccc4ccccc34)N(CCc3ccc(-c4ccccc4)cc3)C2=N)N1CCC12CC3CC(CC(C3)C1)C2,inactive
4,N=C1NC[C@H](CCCCN2C[C@H](CC3CCCCC3)N(CCCCC3CCCCC3)C2=N)N1CCc1cccc(C(F)(F)F)c1,Active
5,N=C1NC[C@H](CCCCN2C[C@@H](Cc3cccc4ccccc34)N(CCc3ccc(-c4ccccc4)cc3)C2=N)N1CCCCC1CCCCC1,Active
6,N=C1NC[C@H](CCCCN2C[C@@H](Cc3cccc4ccccc34)N(CCCCC3CCCCC3)C2=N)N1CCc1cccc(C(F)(F)F)c1,Active
7,N=C1NC[C@H](CCCCN2C[C@@H](Cc3cccc4ccccc34)N(CCc3ccc(-c4ccccc4)cc3)C2=N)N1CCc1cccc(C(F)(F)F)c1,Active
8,N=C1NC[C@H](CCCCN2C[C@H](CC3CCCCC3)N(CCCCC3CCCCC3)C2=N)N1CCCCC1CCCCC1,Active
9,CCCCCCCN1C(=N)N(CCCC[C@H]2CNC(=N)N2CCCCC2CCCCC2)C[C@@H]1CCCC,Active
10,CCCC[C@H]1CN(CCCC[C@H]2CNC(=N)N2CCC23CC4CC(CC(C4)C2)C3)C(=N)N1CCc1ccc(-c2ccccc2)cc1,Active
11,N=C1NC[C@H](CCCCN2C[C@H](CC3CCCCC3)N(CCc3ccc(-c4ccccc4)cc3)C2=N)N1CCC12CC3CC(CC(C3)C1)C2,Active

# Test system: Enterococcus faecium
# Assay: Antimicrobial activity against Enterococcus faecium assessed as inhibition of microbial growth at 45 uM after 24 hrs
# Type: functional, organism-based
# In short: as §1
row,Compound,growth inhibition (GI)
1,CCCCCCCN1C(=N)N(CCCC[C@H]2CNC(=N)N2CCCCC2CCCCC2)C[C@H]1Cc1cccc2ccccc12,Active
2,CCCCCCCN1C(=N)N(CCCC[C@H]2CNC(=N)N2CCC23CC4CC(CC(C4)C2)C3)C[C@@H]1CC1CCCCC1,Active
3,N=C1NC[C@H](CCCCN2C[C@@H](Cc3cccc4ccccc34)N(CCc3ccc(-c4ccccc4)cc3)C2=N)N1CCC12CC3CC(CC(C3)C1)C2,inactive
4,N=C1NC[C@H](CCCCN2C[C@H](CC3CCCCC3)N(CCCCC3CCCCC3)C2=N)N1CCc1cccc(C(F)(F)F)c1,Active
5,N=C1NC[C@H](CCCCN2C[C@@H](Cc3cccc4ccccc34)N(CCc3ccc(-c4ccccc4)cc3)C2=N)N1CCCCC1CCCCC1,Active
6,N=C1NC[C@H](CCCCN2C[C@@H](Cc3cccc4ccccc34)N(CCCCC3CCCCC3)C2=N)N1CCc1cccc(C(F)(F)F)c1,Active
7,N=C1NC[C@H](CCCCN2C[C@@H](Cc3cccc4ccccc34)N(CCc3ccc(-c4ccccc4)cc3)C2=N)N1CCc1cccc(C(F)(F)F)c1,Active
8,N=C1NC[C@H](CCCCN2C[C@H](CC3CCCCC3)N(CCCCC3CCCCC3)C2=N)N1CCCCC1CCCCC1,Active
9,CCCCCCCN1C(=N)N(CCCC[C@H]2CNC(=N)N2CCCCC2CCCCC2)C[C@@H]1CCCC,Active
10,CCCC[C@H]1CN(CCCC[C@H]2CNC(=N)N2CCC23CC4CC(CC(C4)C2)C3)C(=N)N1CCc1ccc(-c2ccccc2)cc1,Active
11,N=C1NC[C@H](CCCCN2C[C@H](CC3CCCCC3)N(CCc3ccc(-c4ccccc4)cc3)C2=N)N1CCC12CC3CC(CC(C3)C1)C2,Active

# Test system: Klebsiella pneumoniae
# Assay: Antimicrobial activity against Klebsiella pneumoniae assessed as inhibition of microbial growth at 45 uM after 24 hrs
# Type: functional, organism-based
# In short: as §1
row,Compound,growth inhibition (GI)
1,CCCCCCCN1C(=N)N(CCCC[C@H]2CNC(=N)N2CCCCC2CCCCC2)C[C@H]1Cc1cccc2ccccc12,Active
2,CCCCCCCN1C(=N)N(CCCC[C@H]2CNC(=N)N2CCC23CC4CC(CC(C4)C2)C3)C[C@@H]1CC1CCCCC1,Active
3,N=C1NC[C@H](CCCCN2C[C@@H](Cc3cccc4ccccc34)N(CCc3ccc(-c4ccccc4)cc3)C2=N)N1CCC12CC3CC(CC(C3)C1)C2,inactive
4,N=C1NC[C@H](CCCCN2C[C@H](CC3CCCCC3)N(CCCCC3CCCCC3)C2=N)N1CCc1cccc(C(F)(F)F)c1,Active
5,N=C1NC[C@H](CCCCN2C[C@@H](Cc3cccc4ccccc34)N(CCc3ccc(-c4ccccc4)cc3)C2=N)N1CCCCC1CCCCC1,Active
6,N=C1NC[C@H](CCCCN2C[C@@H](Cc3cccc4ccccc34)N(CCCCC3CCCCC3)C2=N)N1CCc1cccc(C(F)(F)F)c1,Active
7,N=C1NC[C@H](CCCCN2C[C@@H](Cc3cccc4ccccc34)N(CCc3ccc(-c4ccccc4)cc3)C2=N)N1CCc1cccc(C(F)(F)F)c1,Active
8,N=C1NC[C@H](CCCCN2C[C@H](CC3CCCCC3)N(CCCCC3CCCCC3)C2=N)N1CCCCC1CCCCC1,Active
9,CCCCCCCN1C(=N)N(CCCC[C@H]2CNC(=N)N2CCCCC2CCCCC2)C[C@@H]1CCCC,Active
10,CCCC[C@H]1CN(CCCC[C@H]2CNC(=N)N2CCC23CC4CC(CC(C4)C2)C3)C(=N)N1CCc1ccc(-c2ccccc2)cc1,Active
11,N=C1NC[C@H](CCCCN2C[C@H](CC3CCCCC3)N(CCc3ccc(-c4ccccc4)cc3)C2=N)N1CCC12CC3CC(CC(C3)C1)C2,Active

# Test system: Pseudomonas aeruginosa
# Assay: Antimicrobial activity against Pseudomonas aeruginosa assessed as inhibition of microbial growth at 45 uM after 24 hrs
# Type: functional, organism-based
# In short: as §1
row,Compound,growth inhibition (GI)
1,CCCCCCCN1C(=N)N(CCCC[C@H]2CNC(=N)N2CCCCC2CCCCC2)C[C@H]1Cc1cccc2ccccc12,Active
2,CCCCCCCN1C(=N)N(CCCC[C@H]2CNC(=N)N2CCC23CC4CC(CC(C4)C2)C3)C[C@@H]1CC1CCCCC1,Active
3,N=C1NC[C@H](CCCCN2C[C@@H](Cc3cccc4ccccc34)N(CCc3ccc(-c4ccccc4)cc3)C2=N)N1CCC12CC3CC(CC(C3)C1)C2,inactive
4,N=C1NC[C@H](CCCCN2C[C@H](CC3CCCCC3)N(CCCCC3CCCCC3)C2=N)N1CCc1cccc(C(F)(F)F)c1,Active
5,N=C1NC[C@H](CCCCN2C[C@@H](Cc3cccc4ccccc34)N(CCc3ccc(-c4ccccc4)cc3)C2=N)N1CCCCC1CCCCC1,Active
6,N=C1NC[C@H](CCCCN2C[C@@H](Cc3cccc4ccccc34)N(CCCCC3CCCCC3)C2=N)N1CCc1cccc(C(F)(F)F)c1,Active
7,N=C1NC[C@H](CCCCN2C[C@@H](Cc3cccc4ccccc34)N(CCc3ccc(-c4ccccc4)cc3)C2=N)N1CCc1cccc(C(F)(F)F)c1,Active
8,N=C1NC[C@H](CCCCN2C[C@H](CC3CCCCC3)N(CCCCC3CCCCC3)C2=N)N1CCCCC1CCCCC1,Active
9,CCCCCCCN1C(=N)N(CCCC[C@H]2CNC(=N)N2CCCCC2CCCCC2)C[C@@H]1CCCC,Active
10,CCCC[C@H]1CN(CCCC[C@H]2CNC(=N)N2CCC23CC4CC(CC(C4)C2)C3)C(=N)N1CCc1ccc(-c2ccccc2)cc1,Active
11,N=C1NC[C@H](CCCCN2C[C@H](CC3CCCCC3)N(CCc3ccc(-c4ccccc4)cc3)C2=N)N1CCC12CC3CC(CC(C3)C1)C2,Active
